{"source": "paper PMC4955361", "about": "(Bioorganic & medicinal chemistry letters, 2016)", "key": {"M5 [1]": {"molecular_target": "T1, M5 (Homo sapiens, UniProt P08912)", "T1 sequence (P08912 1-532)": "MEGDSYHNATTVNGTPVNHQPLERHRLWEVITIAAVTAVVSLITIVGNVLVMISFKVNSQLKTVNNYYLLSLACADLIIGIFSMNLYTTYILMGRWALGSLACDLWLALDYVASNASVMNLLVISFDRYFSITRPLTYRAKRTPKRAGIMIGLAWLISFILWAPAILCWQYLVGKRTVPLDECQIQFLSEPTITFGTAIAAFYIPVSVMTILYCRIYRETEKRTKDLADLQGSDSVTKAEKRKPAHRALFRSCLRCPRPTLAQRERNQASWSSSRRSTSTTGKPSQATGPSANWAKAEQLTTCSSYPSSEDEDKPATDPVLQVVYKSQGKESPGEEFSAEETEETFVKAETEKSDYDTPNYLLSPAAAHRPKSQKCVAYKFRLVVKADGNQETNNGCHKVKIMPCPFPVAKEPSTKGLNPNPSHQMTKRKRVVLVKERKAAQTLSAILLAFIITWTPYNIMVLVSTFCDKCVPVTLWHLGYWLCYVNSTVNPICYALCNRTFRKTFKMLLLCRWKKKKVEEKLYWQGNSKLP", "experiment": "Muscarinic receptor subtype selectivity, M5", "type": "cell-based", "details": "for selectivity versus M5: data not shown; for potency at M5 relative to M4: antagonist"}, "M1 [2]": {"molecular_target": "T2, M1 (Homo sapiens, UniProt P11229)", "T2 sequence (P11229 1-460)": "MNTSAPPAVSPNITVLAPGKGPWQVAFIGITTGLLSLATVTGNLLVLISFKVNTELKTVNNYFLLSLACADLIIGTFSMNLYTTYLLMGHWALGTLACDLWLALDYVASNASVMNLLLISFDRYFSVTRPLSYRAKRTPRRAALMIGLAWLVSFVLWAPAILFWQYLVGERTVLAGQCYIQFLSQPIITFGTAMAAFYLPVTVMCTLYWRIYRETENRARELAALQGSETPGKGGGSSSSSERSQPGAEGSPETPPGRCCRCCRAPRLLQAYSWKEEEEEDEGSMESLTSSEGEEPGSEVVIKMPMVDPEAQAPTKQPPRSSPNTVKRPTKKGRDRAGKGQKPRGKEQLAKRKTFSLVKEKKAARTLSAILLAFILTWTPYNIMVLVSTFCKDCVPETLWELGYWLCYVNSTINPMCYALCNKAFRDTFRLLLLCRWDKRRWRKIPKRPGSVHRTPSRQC", "experiment": "Muscarinic receptor subtype selectivity, M1", "type": "cell-based", "details": "for selectivity versus M1: data not shown; for potency at M1 relative to M4: antagonist"}, "CYP450": {"tested_on": "CYP450", "experiment": "CYP450 inhibition profile", "type": "in vitro ADME", "details": "in words"}, "M3": {"molecular_target": "M3 (Homo sapiens, UniProt P20309)", "sequence (P20309 whole entry)": "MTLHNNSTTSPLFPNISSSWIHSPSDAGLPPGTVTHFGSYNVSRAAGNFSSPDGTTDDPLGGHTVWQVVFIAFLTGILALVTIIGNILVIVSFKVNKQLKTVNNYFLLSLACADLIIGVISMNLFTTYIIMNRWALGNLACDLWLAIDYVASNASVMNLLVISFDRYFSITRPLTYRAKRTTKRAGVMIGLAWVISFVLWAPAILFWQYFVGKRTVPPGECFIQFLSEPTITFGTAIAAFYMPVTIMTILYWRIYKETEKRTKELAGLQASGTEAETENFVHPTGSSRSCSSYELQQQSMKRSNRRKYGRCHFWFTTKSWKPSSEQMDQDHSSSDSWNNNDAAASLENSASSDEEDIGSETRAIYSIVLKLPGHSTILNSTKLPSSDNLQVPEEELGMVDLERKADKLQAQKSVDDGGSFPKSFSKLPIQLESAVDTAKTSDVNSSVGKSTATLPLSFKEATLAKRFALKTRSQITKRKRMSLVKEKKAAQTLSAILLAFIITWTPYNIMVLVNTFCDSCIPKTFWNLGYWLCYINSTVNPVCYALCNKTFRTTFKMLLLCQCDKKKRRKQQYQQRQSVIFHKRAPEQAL", "experiment": "Muscarinic receptor subtype selectivity, M3", "type": "cell-based", "details": "antagonist"}, "M2": {"molecular_target": "T3, M2 (Homo sapiens, UniProt P08172)", "T3 sequence (P08172 1-466)": "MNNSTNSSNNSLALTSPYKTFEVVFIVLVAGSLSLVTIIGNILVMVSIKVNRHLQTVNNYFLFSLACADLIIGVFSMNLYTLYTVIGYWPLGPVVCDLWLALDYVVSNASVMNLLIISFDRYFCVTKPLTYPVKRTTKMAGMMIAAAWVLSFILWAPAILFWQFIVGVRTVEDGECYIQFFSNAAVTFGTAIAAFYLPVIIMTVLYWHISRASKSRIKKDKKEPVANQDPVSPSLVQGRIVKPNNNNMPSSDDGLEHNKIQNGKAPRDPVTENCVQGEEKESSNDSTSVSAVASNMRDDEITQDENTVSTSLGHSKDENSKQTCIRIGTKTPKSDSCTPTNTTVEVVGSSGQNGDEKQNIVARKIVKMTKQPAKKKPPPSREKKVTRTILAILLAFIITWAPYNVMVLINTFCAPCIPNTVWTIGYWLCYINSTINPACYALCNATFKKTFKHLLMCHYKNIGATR", "experiment": "Muscarinic receptor subtype selectivity, M2", "type": "cell-based", "details": "antagonist"}, "[3]": {"experiment": "Intrinsic clearance in rat hepatic microsomes", "type": "in vitro ADME", "details": "predicted hepatic clearance from in vitro intrinsic clearance"}, "[4]": {"experiment": "Intrinsic clearance in human hepatic microsomes", "type": "in vitro ADME", "details": "predicted hepatic clearance from in vitro intrinsic clearance"}, "M1 [5]": {"molecular_target": "T2, M1", "experiment": "Built-in HTS counterscreen, human M1", "type": "cell-based"}, "[6]": {"experiment": "Rat brain:plasma distribution", "type": "in vivo", "details": "in words"}, "human M4": {"molecular_target": "T4, human M4 (Homo sapiens, UniProt P08173)", "T4 sequence (P08173 1-479)": "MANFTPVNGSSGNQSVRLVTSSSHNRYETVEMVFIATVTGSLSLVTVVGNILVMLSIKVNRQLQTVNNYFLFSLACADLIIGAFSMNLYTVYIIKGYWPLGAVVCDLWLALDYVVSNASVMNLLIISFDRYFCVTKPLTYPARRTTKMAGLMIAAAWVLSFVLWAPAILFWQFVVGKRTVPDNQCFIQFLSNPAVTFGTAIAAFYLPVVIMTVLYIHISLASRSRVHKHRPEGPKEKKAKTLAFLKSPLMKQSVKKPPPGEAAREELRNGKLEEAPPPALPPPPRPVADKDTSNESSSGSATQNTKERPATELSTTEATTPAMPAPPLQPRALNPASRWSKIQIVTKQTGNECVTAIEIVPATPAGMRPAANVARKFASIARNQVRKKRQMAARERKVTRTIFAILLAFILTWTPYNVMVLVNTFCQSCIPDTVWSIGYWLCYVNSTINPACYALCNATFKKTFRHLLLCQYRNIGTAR", "type": "cell-based", "details": "read-out: % ACh Max ± SEM", "outline": "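Functional Ca2+ mobilization read-out in CHO cells co-expressing human M4 and the chimeric G protein Gqi5. Test compound is applied with a fixed ~EC20 concentration of acetylcholine. PAM potency is reported as EC50/pEC50 and efficacy as % of the acetylcholine maximum. Values are means of at least three independent determinations.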"}, "M5 [7]": {"molecular_target": "T1, M5", "experiment": "Built-in HTS counterscreen, human M5", "type": "cell-based"}, "rats": {"tested_on": "rats", "details": "by potentiation of receptor activation by endogenous acetylcholine; cited from earlier work"}, "rodent": {"tested_on": "rodent", "details": "cited from earlier work"}, "[8]": {"experiment": "Metabolite identification", "type": "in vitro ADME", "details": "human hepatic microsomes, NADPH-dependent"}, "[9]": {"experiment": "Metabolite identification", "type": "in vitro ADME", "details": "rat hepatic microsomes, NADPH-dependent"}}}
{"compound": "Cc1sc2ncnc(N3CCC(C(=O)Nc4cc(Cl)ccc4Cl)CC3)c2c1C", "note": "[10h]", "values": [{"measurement": "selectivity versus M5", "setting": "M5 [1]", "value": "retaining selectivity"}, {"measurement": "selectivity versus M1", "setting": "M1 [2]", "value": "retaining selectivity"}]}
{"compound": "CCCCN(c1ccc(C)nc1)C1CCN(c2ncnc3sc(C)c(C)c23)CC1", "note": "[compound 20]", "values": [{"measurement": "CYP450 inhibition profile", "setting": "CYP450", "value": "acceptable"}, {"measurement": "potency at M5 relative to M4", "setting": "M5 [1]", "value": "similarly potent"}, {"measurement": "potency at M1 relative to M4", "setting": "M1 [2]", "value": "similarly potent"}, {"measurement": "potency at M3 relative to M4", "setting": "M3", "value": "similarly potent"}, {"measurement": "potency at M2 relative to M4", "setting": "M2", "value": "similarly potent"}]}
{"compound": "Cc1sc2ncnc(N3CCC(C(=O)Nc4ccc(S(C)(=O)=O)cc4)CC3)c2c1C", "note": "[10e]", "values": [{"measurement": "selectivity versus M5", "setting": "M5 [1]", "value": "retaining selectivity"}, {"measurement": "selectivity versus M1", "setting": "M1 [2]", "value": "retaining selectivity"}]}
{"compound": "Cc1sc2ncnc(N3CCC(C(=O)N4CC[C@H](F)C4)CC3)c2c1C", "note": "[11b]", "values": [{"measurement": "predicted CLhep, rat", "setting": "[3]", "value": 68, "unit": "mL/min/kg"}, {"measurement": "predicted CLhep, human", "setting": "[4]", "value": 14, "unit": "mL/min/kg"}]}
{"compound": "CCCN(c1ccc(C)nc1)C1CCN(c2ncnc3sc(C)c(C)c23)CC1", "note": "[compound 19]", "values": [{"measurement": "CYP450 inhibition profile", "setting": "CYP450", "value": "acceptable"}, {"measurement": "potency at M5 relative to M4", "setting": "M5 [1]", "value": "similarly potent"}, {"measurement": "potency at M1 relative to M4", "setting": "M1 [2]", "value": "similarly potent"}, {"measurement": "potency at M3 relative to M4", "setting": "M3", "value": "similarly potent"}, {"measurement": "potency at M2 relative to M4", "setting": "M2", "value": "similarly potent"}]}
{"compound": "Cc1sc2ncnc(N3CCC(C(=O)Nc4ccc(S(N)(=O)=O)cc4)CC3)c2c1C", "note": "[compound 5]", "values": [{"measurement": "activity on human M1", "setting": "M1 [5]", "value": "inactive"}, {"measurement": "CNS penetration", "setting": "[6]", "value": "not CNS penetrant"}, {"measurement": "Emax", "setting": "human M4", "value": "91 ± 4", "unit": "%"}, {"measurement": "activity on human M5", "setting": "M5 [7]", "value": "inactive"}]}
{"compound": "Cc1ccc(OC2CCN(c3ncnc4ccc(F)cc34)CC2)cn1", "note": "[17b]", "values": [{"measurement": "predicted CLhep, rat", "setting": "[3]", "value": 50, "unit": "mL/min/kg"}, {"measurement": "predicted CLhep, human", "setting": "[4]", "value": 12, "unit": "mL/min/kg"}]}
{"compound": "COc1ccc(CNC(=O)c2sc3nc(C)cc(C)c3c2N)cc1", "note": "[VU0152100]", "values": [{"measurement": "antipsychotic-like activity in rats", "setting": "rats", "value": "displayed antipsychotic-like activity"}]}
{"compound": "Cc1sc2ncnc(N3CCC(C(=O)Nc4ccc(F)cc4Cl)CC3)c2c1C", "note": "[10g]", "values": [{"measurement": "selectivity versus M5", "setting": "M5 [1]", "value": "retaining selectivity"}, {"measurement": "selectivity versus M1", "setting": "M1 [2]", "value": "retaining selectivity"}]}
{"compound": "Cc1sc2ncnc(N3CCC(C(=O)N4CCCC4)CC3)c2c1C", "note": "[11a]", "values": [{"measurement": "predicted CLhep, rat", "setting": "[3]", "value": 67, "unit": "mL/min/kg"}, {"measurement": "predicted CLhep, human", "setting": "[4]", "value": 16, "unit": "mL/min/kg"}]}
{"compound": "Cc1nnc2sc(C(=O)NCc3ccc(S(=O)(=O)C(F)(F)F)cc3)c(N)c2c1C", "note": "[VU0467154]", "values": [{"measurement": "in vivo efficacy in rodent antipsychotic and cognition models", "setting": "rodent", "value": "robust in vivo efficacy"}]}
{"compound": "Cc1ccc(OC2CCN(c3ncnc4sc(C)c(C)c34)CC2)cn1", "note": "[14b]", "values": [{"measurement": "predicted CLhep, rat", "setting": "[3]", "value": 68, "unit": "mL/min/kg"}, {"measurement": "major metabolic route in human", "setting": "[8]", "value": "heteroatom (likely the thiophene sulfur) oxidation"}, {"measurement": "major pathway of metabolism in rat", "setting": "[9]", "value": "hydroxylation of the 5,6-dimethyl moiety"}, {"measurement": "predicted CLhep, human", "setting": "[4]", "value": 20, "unit": "mL/min/kg"}]}
